Source: ChEMBL document CHEMBL1132370, “8,11-dihydroxy-6-[(aminoalkyl)amino]-7H-benzo[e]perimidin-7-ones with activity in multidrug-resistant cell lines: synthesis and antitumor evaluation” (J Med Chem, 1999)
“And” between values parts separate entries of the source, which are not always exact repeats. Equal values may be shown once.

Columns and labels:
A2780 [1] = experiment: In vitro Cytotoxic activity of compound in comparison with reference compounds in human cell line A2780/Dx(RI); type: functional, cell-based
Summary of the method: (§1)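 Monolayer lines were used: A2780, A2780/Dx, DU145 and PC3 in RPMI 1640, LoVo and LoVo/Dx in Ham's F-12, and HT29 and HT29/Mx in McCoy's 5A, each with 10% FBS. Drug exposure was 72 h. […] Resistance index = IC50 in resistant / IC50 in sensitive line.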

A2780 [2] = experiment: In vitro Cytotoxic activity of compound in comparison with reference compounds in human cell line A2780; type: functional, cell-based; summary of the method: as §1
HT-29 [3] = experiment: Effect of compound as percent survival at dose of 100n g/mL on HT-29 cell line after 72 hours; type: functional, Homo sapiens
Summary of the method: (§2)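 HT29 or mitoxantrone-resistant HT29/Mx monolayers grown in McCoy's 5A with 10% FBS and 1% 1 M Hepes at 37 °C, 5% CO2. Cells exposed to drug for 72 h. Survival measured by cell counting and given as percent of untreated control.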

HT-29 [4] = experiment: Percent inhibition at G1 phase of cell cycle at a dose of 100n g/mL after 72 hours of induction in HT-29/Mx cell line; type: functional, Homo sapiens
Summary of the method: (§3)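 HT29 or HT29/Mx cells were treated for 72 h, then fixed in 70% ice-cold ethanol. Cells were stained with PBS containing 30 μg/mL propidium iodide and 66 units/mL RNase A, and DNA content was measured by flow cytometry on at least 10^4 cells to give G1, S and G2/M fractions.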

HT-29 [5] = experiment: Percent inhibition at G1 phase of cell cycle at a dose of 10 ng/mL after 72 hours of induction in HT-29/Mx cell line; type: functional; conditions: Homo sapiens, HT-29, 72 h; summary of the method: as §3
HT-29 [6] = experiment: Percent inhibition at G1 phase of cell cycle at a dose of 20 ng/mL after 72 hours of induction in HT-29/Mx cell line; type: functional; conditions: Homo sapiens, HT-29, 72 h; summary of the method: as §3
HT-29 [7] = experiment: Percent inhibition at G2/M phase of cell cycle at a dose of 20 ng/mL after 72 hours of induction in HT-29/Mx cell line; type: functional; conditions: Homo sapiens, HT-29, 72 h; summary of the method: as §3
HT-29 [8] = experiment: Percent inhibition at S phase of cell cycle at a dose of 100n g/mL after 72 hours of induction in HT-29/Mx cell line; type: functional, Homo sapiens
Summary of the method: (§4)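 HT29 and mitoxantrone-resistant HT29/Mx colon adenocarcinoma monolayers in McCoy's 5A with 10% FBS and 1% 1 M Hepes, 37 °C, 5% CO2. Drug exposure 72 h. Cells then fixed in 70% ice-cold ethanol, washed twice and resuspended in PBS with 30 μg/mL propidium iodide and 66 units/mL RNase A. At least 10^4 cells per sample read for DNA content by flow cytometry. G1/S/G2M fractions reported as percentages.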

HT-29 [9] = experiment: Percent inhibition at S phase of cell cycle at a dose of 20 ng/mL after 72 hours of induction in HT-29/Mx cell line; type: functional; conditions: Homo sapiens, HT-29, 72 h; summary of the method: as §4
HT-29 [10] = experiment: Effect of compound as percent survival at dose of 10 ng/mL on HT-29/Mx cell line after 72 hours; type: functional; conditions: Homo sapiens, HT-29, 72 h; read-out: Survival; summary of the method: as §2
L1210 = experiment: Compound was tested in vitro for cytotoxicity against L1210 murine cell line (48 hr exposure to compound); type: functional, cell-based; conditions: Mus musculus, L1210, 48 h
Summary of the method: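 L1210 cells were grown in RPMI 1640 with 5% FBS, 37 °C, 5% CO2, and exposed to drug for 48 h. Growth was read by Lowry cellular protein. IC50 is the concentration giving 50% growth inhibition, reported as the mean of at least three independent experiments ± SEM.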

LoVo = experiment: In vitro Cytotoxic activity of compound in comparison with reference compounds in human cell line LoVo/Dx(RI); type: functional, cell-based; summary of the method: as §1
Mus musculus [11] = experiment: In vivo antileukemic activity towards P388 Murine Leukemia at a dose of 1.0 mg/kg, expressed as body weight change; type: functional
Mus musculus [12] = experiment: In vivo antileukemic activity towards P388 Murine Leukemia at a dose of 30.0 mg/kg, expressed as body weight change; type: functional
Mus musculus [13] = experiment: Long-term survivors when compound was tested for in vivo antileukemic activity towards P388 Murine Leukemia at dose of 20.0 mg/kg tested in 6 animals; type: functional
Mus musculus [14] = experiment: Long-term survivors when compound was tested for in vivo antileukemic activity towards P388 Murine Leukemia at dose of 22.5 mg/kg tested in 6 animals; type: functional
Mus musculus [15] = experiment: In vivo antileukemic activity towards P388 Murine Leukemia at a dose of 1.0 mg/kg; type: functional
Mus musculus [16] = experiment: In vivo antileukemic activity towards P388 Murine Leukemia at a dose of 10.0 mg/kg; type: functional
Mus musculus [17] = experiment: In vivo antileukemic activity towards P388 Murine Leukemia at a dose of 2.5 mg/kg; type: functional
Mus musculus [18] = experiment: Toxic deaths at dose of 10 mg/kg (i.v.) to nude mice bearing sc Human ovarian carcinoma Xenografts tested in 4 animals; type: functional; conditions: route intravenous
Summary of the method: (§5)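 Tumor fragments of A2780, A2780/Dx or HT29/Mx grafted sc in both flanks of Swiss athymic nude mice, 4–5 mice per group. Drug given iv once weekly on 3 days: days 4, 11, 18 (A2780, HT29/Mx) or days 7, 14, 21 (A2780/Dx). Dosing started at mean tumor volume 80–100 mm3. Toxic deaths recorded as deaths/total mice.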

Mus musculus [19] = experiment: Toxic deaths at dose of 6.7 mg/kg (i.v.) to nude mice bearing sc Human A2780 tumor Xenografts tested in 4 animals; type: functional; conditions: route intravenous; summary of the method: as §5
Mus musculus [20] = experiment: Toxic deaths at dose of 6.7 mg/kg (i.v.) to nude mice bearing sc Human A2780/Dx tumor Xenografts tested in 5 animals; type: functional; conditions: route intravenous; summary of the method: as §5
Mus musculus [21] = experiment: Long-term survivors when compound was tested for in vivo antileukemic activity towards P388 Murine Leukemia at dose of 30.0 mg/kg tested in 6 animals; type: functional
Mus musculus [22] = experiment: Tumor volume inhibition administered iv at a dose of 14 mg/kg to nude mice bearing sc Human HT-29/Mx Xenografts; type: functional
Summary of the method: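 Swiss nude athymic mice carrying tumor fragments grafted sc in both flanks, 4–5 mice (8–10 tumors) per group. Tumor lines kept by sc passage. Dosing iv once weekly for 3 doses, starting at mean tumor volume ca. 80–100 mm3 (A2780, HT29/Mx: days 4, 11, 18; A2780/Dx: days 7, 14, 21). Diameters measured twice weekly; TV = d²×D/2. %TVI treated vs control assessed 3–10 days after last dose.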

Mus musculus [23] = experiment: Antileukemic activity expressed as number of toxic deaths/total number of mice at dose 22.5 mg/kg tested in 6 animals; type: functional
PC-3 = experiment: In vitro Cytotoxic activity of compound in comparison with reference compounds in human cell line PC3; type: functional, cell-based; summary of the method: as §1
Mus musculus [24] = experiment: Toxic deaths at dose of 14 mg/kg (i.v.) to nude mice bearing sc Human HT-29/Mx tumor Xenografts tested in 4 animals; type: functional; conditions: route intravenous; summary of the method: as §5
Mus musculus [25] = experiment: In vivo antileukemic activity towards P388 Murine Leukemia at a dose of 20.0 mg/kg; type: functional
HT-29 [26] = experiment: Effect of compound as percent survival at dose of 25 ng/mL on HT-29 cell line after 72 hours; type: functional; conditions: Homo sapiens, HT-29, 72 h; read-out: Survival; summary of the method: as §2
K562 = experiment: Compound was tested in vitro for cytotoxicity against sensitive cell line K562S (72 hr exposure to compound); conditions: Homo sapiens, K562, 72 h

Molecule `CN(C)CCNc1ccc2ncnc3c2c1C(=O)c1c(O)ccc(O)c1-3` has an IC50 (A2780 [1]) of 9.5 nM, an IC50 (A2780 [2]) of 8.3 nM and a Survival (HT-29 [3]) of 20%. It also gave an Inhibition (HT-29 [4]) of 25%, an inhibition at 0.01 µg/mL (HT-29 [5]) of 63% and an inhibition at 0.02 µg/mL (HT-29 [6]) of 58%. For the same molecule, the inhibition at 0.02 µg/mL (HT-29 [7]) was 31%, the Inhibition (HT-29 [8]) was 17% and the inhibition at 0.02 µg/mL (HT-29 [9]) was 11%. The viability at 0.01 µg/mL (HT-29 [10]) was 100%, the IC50 (L1210) was 1.29 nM and the IC50 (LoVo) was 12.7 nM. For the same molecule, the Body weight change (Mus musculus [11]) was 1.05 BWC, the Body weight change (Mus musculus [12]) was 0.88 BWC and the LTS (Mus musculus [13]) was 0. The LTS (Mus musculus [14]) was 0, the “T/C (ratio of treated to control)” value (Mus musculus [15]) was 118% and the “T/C (ratio of treated to control)” value (Mus musculus [16]) was 172% and 196%. The “T/C (ratio of treated to control)” value (Mus musculus [17]) was 145%, the Toxic deaths (Mus musculus [18]) was 0 and the Toxic deaths (Mus musculus [19]) was 0. The Toxic deaths (Mus musculus [20]) was 0, the LTS (Mus musculus [21]) was 0 and the TVI (Mus musculus [22]) was 7%. It also gave a Toxic deaths (Mus musculus [23]) of 1, an IC50 (PC-3) of 11.6 nM and a Toxic deaths (Mus musculus [24]) of 0. The “T/C (ratio of treated to control)” value (Mus musculus [25]) was 205% and 207%, the viability at 0.025 µg/mL (HT-29 [26]) was 53% and the IC50 (K562) was 5.56 nM.
